JMJD2C inh: blocks human GASC-1 demethylase activity; Q9H3R0; GST-JMJD2C(1-420) H3K9me3 demethylation, DELFIA europium; inhibition, % at 2.35 µM; hit rate 0.069% among 330,000; AID 2099;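 active = more than half of a compound's replicate wells show inhibition beyond 50%, single wells judged on their own value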;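 note: signal counts dimethyl H3K9 product captured on neutravidin plate; 0% = median of DMSO wells and 100% = 0.3 times that DMSO median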
Target sequence (Q9H3R0 1-420 limits assumed): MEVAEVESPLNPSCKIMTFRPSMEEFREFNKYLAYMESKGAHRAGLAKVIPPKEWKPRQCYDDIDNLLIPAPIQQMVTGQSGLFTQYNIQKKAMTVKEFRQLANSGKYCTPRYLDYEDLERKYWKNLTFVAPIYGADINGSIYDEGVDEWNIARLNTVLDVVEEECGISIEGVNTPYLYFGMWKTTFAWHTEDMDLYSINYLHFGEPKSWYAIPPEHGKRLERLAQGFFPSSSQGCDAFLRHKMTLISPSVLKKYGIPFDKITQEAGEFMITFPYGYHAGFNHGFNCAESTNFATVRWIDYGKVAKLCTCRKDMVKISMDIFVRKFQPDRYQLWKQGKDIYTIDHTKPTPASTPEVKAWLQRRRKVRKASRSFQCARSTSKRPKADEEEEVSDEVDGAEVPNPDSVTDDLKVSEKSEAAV
NR2E3 ag-1: NR2E3 (human) agonism; AID 2300; hit rate 0.12% among 320,000; inhibition of corepressor binding, % at 4.78 µM; GST-NR2E3/biotin-RetCOR TR-FRET, 1536-well;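 active = percent inhibition above the cutoff of mean plus 3 SD of all tested compounds, set per screening campaign, cut at about 20% in these data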;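 note: 0% = DMSO wells and 100% = biotin wells as full block of FRET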
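Test system – NR2E3–RetCOR corepressor complex · Quantity – NR2E3 fusion 1.35 nM · Buffer or medium – Tris pH 7.5 · Incubation – Compound–protein incubation for 5 h at 4 °C · Technique – TR-FRET, Eu(K)-anti-GST donor, streptavidin-D2 acceptor, ex 340, em 617/671 nm · Evaluation – percent inhibition of 671/617 nm emission ratio versus biotin and DMSO controls · Plate – 1536-well format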
DAX1 inh-1: inhibitors of DAX1 repression of SF-1 activated StAR promoter; inhibition, % at 6.8 µM; HEK293T StAR-luciferase reporter, SF-1/DAX-1 repression relief; AID 652010; hit rate 1.1% among 370,000;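 active = inhibition above the mean over all tested compounds plus 3 SD, cut at about 3.6% in these data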;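 note: 0% = DAX-1 cells with DMSO and 100% = cells lacking DAX-1 with DMSO; higher inhibition means more luminescence from relief of DAX-1 repression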
NR2E3 ag-2: human photoreceptor-specific nuclear receptor agonism | AID 602229 | inhibition of corepressor binding, % at 3.98 µM | hit rate 0.35% among 360,000 | Q9Y5X4 | CHO-S Gal4-NCOR/VP16-NR2E3 two-hybrid, luciferase;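 active = inhibition above the mean of all tested compounds plus 3 SD, cut at about 70% in these data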;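 note: 0% = DMSO with NR2E3 transfected cells and 100% = cells lacking NR2E3 construct; higher means lower luciferase signal from less NR2E3 corepressor binding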
SMARCA2 act: increases SMARCA2 function in MMTV reporter cells. hit rate 1% among 370,000. activation, % at 9.1 µM. MG213 cells, MMTV-luciferase reporter, dexamethasone, overnight; in the data active = activation above about 7.8%;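 note: 0% = vehicle wells and 100% = reference activator wells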
DAX1 inh-2: inhibits human nuclear receptor DAX1; P51843; HEK293 Gal4-DAX1 luciferase reporter, luminescence; inhibition, % at 6.75 µM; hit rate 0.99% among 340,000; AID 504766;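 active = inhibition above the mean over all tested compounds plus 3 SD, cut at about 4.2% in these data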;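 note: 0% = DAX1-transfected cells with DMSO and 100% = empty-vector control cells with DMSO; inhibition shows as a rise in luminescence from relieved DAX1 repression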
Target sequence (P51843 207-470 limits assumed): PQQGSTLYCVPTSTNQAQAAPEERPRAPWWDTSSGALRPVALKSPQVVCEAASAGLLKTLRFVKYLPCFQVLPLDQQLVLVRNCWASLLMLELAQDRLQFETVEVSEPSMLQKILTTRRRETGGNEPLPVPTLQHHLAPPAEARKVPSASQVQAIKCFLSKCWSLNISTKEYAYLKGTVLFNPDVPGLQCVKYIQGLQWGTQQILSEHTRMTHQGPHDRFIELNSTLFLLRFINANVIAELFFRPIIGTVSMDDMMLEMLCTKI
* = called active by the depositor; i = inactive; . = no result shown. Sampled rows, rich in hits. Any-hit rate of the full collection: about 3.2%.

SMILES	JMJD2C inh	NR2E3 ag-1	DAX1 inh-1	NR2E3 ag-2	SMARCA2 act	DAX1 inh-2
COc1ccc(-c2c(Cc3ccccc3)nc(NC(=O)c3ccccc3)n2Cc2ccc(OC)cc2OC)cc1	.	.	0.2	.	-2.3	.
Cc1ccc(NC(=O)c2cnccn2)cc1C	3.1	-0.8	1.8	-54.2	1.5	4.6*
Cc1nn(-c2ccccc2)c(C)c1/C=N\NC(=O)CSc1nc2ccccc2n1Cc1ccc(Cl)cc1	.	.	0.1	.	2.4	.
CCc1ccc(N2C(=O)C[C@@](C#N)(C(=O)OC)[C@H]2c2ccccc2)cc1	.	.	0.6	.	-2.4	.
CC(C)(C)OC(=O)NCCCCCNC(=O)c1nc[nH]c1C(=O)NCc1ccc(CNC(=O)OC(C)(C)C)cc1	2.2	.	-2.5	79.4*	-2.6	-5.0
COc1ccc(NC(=O)c2c(C)nn(-c3ccccc3)c2Cl)cc1	4.9	-1.3	0.1	-43.1	7.3	5.1*
CCC(=O)N1C(C(=O)O)CSC1c1ccc(OC)cc1 (stereo not drawn)	-49.0	0.9	-0.1	-16.4	-0.8	2.9
O=C(NCCc1cccc(F)c1)c1cc2ccccn2n1	.	.	3.1	.	3.6	.
C/C(=N\NC(=O)c1cccc(O)c1)c1ccc(NC(=O)Cc2ccccc2)cc1	-3.6	2.8	6.8*	-126.3	3.0	1.4
CC(C)CN1C(=O)C[C@]2(C(=O)N(C)c3ccc(NC(=O)C(C)(C)C)cc32)C1c1ccccc1 (stereo partly drawn)	.	.	-0.5	.	-1.7	.
O=C(O)Cn1cc(/C=C/[N+](=O)[O-])c2ccccc21	3.6	4.2	0.8	-9.8	3.0	-0.7
COc1ccc2[nH]c3c(c2c1)CCN[C@]31C(=O)N(c2ccccc2)c2ccccc21	.	.	-0.5	.	-0.5	.
COc1ccc(CNC(=O)CSc2nnnn2Cc2ccccc2)cc1	51.7*	-4.1	0.0	-6.1	-0.5	-0.5
COc1ncc(-c2cc(C(C)=O)c3n(c2=O)CCC3)c(OC)n1	.	.	0.3	.	-0.7	.
COc1cccc(CN(C)C(=O)c2cc(COc3c(F)cccc3F)on2)c1	0.6	-7.8	-1.1	-5.6	3.1	-0.2
COc1ccc(Nc2cc(C)nc3nc(C)nn23)c(OC)c1	2.9	-2.2	0.1	11.2	-0.2	5.1*
CCc1ccc(N=Nc2ccc(O)c3[nH]cnc23)cc1	8.0	-1.1	0.7	-67.0	4.5	5.3*
COc1ccc(S(=O)(=O)N2CCCCC2)cc1NC(=O)c1[nH]c(C)c(C(C)=O)c1C	.	.	-1.0	-10.9	-3.9	4.5*
CC(c1ccco1)N(C(=O)C12CC3(C)CC(C)(CC(C)(C3)C1)C2)c1ccccn1 (stereo not drawn)	12.7	3.4	-0.3	-3.3	-1.3	5.4*
O=C(CN1c2cccc3cccc(c23)S1(=O)=O)NC1CCCCC1	10.9	.	0.6	-6.5	-1.2	-0.6
CCOC(=O)CN1CC23C=CC(O2)C(C(=O)Nc2cc(OC)ccc2OC)C3C1=O (stereo not drawn)	0.7	4.2	0.3	-28.0	-0.2	4.9*
CCOc1ccccc1NC(=O)C(C)N1C(=O)c2ccccc2S1(=O)=O (stereo not drawn)	88.6	-5.9	3.7*	0.6	-3.7	-0.1
CNc1nnc(-c2ccc(N(C)C)cc2)s1	8.1	-0.4	5.8*	-92.8	4.1	-2.4
O=C1CCc2cc(S(=O)(=O)N3CCN(Cc4cccc5c4OCO5)CC3)ccc2N1	.	.	-0.2	.	-7.7	.
Cn1cccc1C(=O)NCCc1ccc(Cl)cc1	-23.4	1.9	4.0*	-109.5	4.2	1.3
SMILES	JMJD2C inh	NR2E3 ag-1	DAX1 inh-1	NR2E3 ag-2	SMARCA2 act	DAX1 inh-2
CS(=O)(=O)c1ccc2nc(NC(=O)Nc3ccccc3F)sc2c1	-4.5	3.1	2.5	-184.7	6.7	7.3*
COC(=O)C1CN(CCO)CCS(=O)(=O)N1Cc1cn(Cc2ccc(C)cc2)nn1 (stereo not drawn)	.	.	-0.5	.	-1.9	.
COc1ccccc1NC(=O)COC(=O)c1ccc(N2CCCC2=O)cc1	-0.7	0.0	0.0	-4.0	-2.0	0.5
CCCCCCNC(=O)C1CSCCS(=O)(=O)N1Cc1ccccc1 (stereo not drawn)	.	.	-0.5	.	-4.0	.
CCOc1ccc(NC(=O)C(=S)NC2CCCCC2)cc1	-6.2	1.4	0.8	-45.7	-1.3	-0.9
Cc1cc(-n2nnc3ccccc32)nc2ccccc12	-40.2	-3.1	-0.2	-9.6	-0.1	0.1
N#C[C@H]1C(O)C(O)c2ccccc2N1C(=O)c1ccccc1 (stereo partly drawn)	-4.6	0.8	-0.3	5.0	-1.2	4.3*
C=CCSc1nnc(NC(=O)c2ccc3c(c2)OCCO3)s1	.	.	3.9*	-156.0	-1.0	1.4
Cc1c(C(=O)NCC2CCCO2)oc2ccc(Br)cc12 (stereo not drawn)	20.4	-2.3	3.8*	-61.2	2.6	1.9
Cc1ccccc1-c1ccc(=O)n(CC(=O)Nc2ccc(N3CCOCC3)cc2)n1	57.3*	6.0	-0.4	-6.9	1.3	-0.4
COC(=O)c1ccc(C(=O)NC2CCSc3ccccc32)cc1 (stereo not drawn)	7.7	1.4	0.3	-33.7	-1.9	0.4
CCOC(=O)CC[C@@]1(C(=O)OCC)C[C@@H](CC(=O)N2CCSCC2)C(=O)N2CCCC=C21	.	.	0.3	.	-2.0	.
O=S1(=O)N[C@@H](Cc2ccccc2)COc2cccc(N3CCC[C@H]3CO)c21	.	.	4.1*	10.0	-1.5	.
Cc1cc(Oc2ccccc2)nc(N)n1	-5.2	1.2	0.8	-5.8	0.0	0.5
COc1ccccc1-n1c(SCC(=O)N2CCCC2)nc2cccnc21	61.5*	6.5	-0.3	-13.2	0.8	0.3
Cn1c(=O)c(=O)n(C)c2cc(S(=O)(=O)N3CCN(CCO)CC3)ccc21	.	.	-0.2	.	-1.4	.
CN(C(=O)c1ccco1)c1nc(-c2ccccc2)cs1	-7.4	2.8	3.7*	-154.0	5.3	2.9
COc1cc(OC)c2c(O)c3c(=O)cc(C)oc3c(-c3c(OC)cc4cc5c(c(O)c4c3O)C(=O)CC(C)(O)O5)c2c1 (stereo not drawn)	.	.	1.5	.	2.3	.
COc1cccc(NC(=O)C2CCN(S(=O)(=O)c3ccc(N4CCCC4=O)cc3)CC2)c1	.	.	-0.8	8.6	1.4	-0.6
COc1cccc2cc(C(=O)OCC(=O)N3CC(C)OC(C)C3)c(=O)oc12 (stereo not drawn)	-2.4	.	3.3	-41.9	3.0	5.5*
COc1ccc(NC(=O)c2ccc(C)cc2)cc1	-0.4	3.0	3.9*	-121.1	2.2	-0.9
Cc1ccc(CSc2nnc(-c3cccs3)o2)cc1C	.	.	1.1	.	-1.9	.
COc1ccc2cc(C(N)=O)c(=Nc3ccccc3)oc2c1	-0.9	2.8	4.3*	-102.4	6.5	1.9
Brc1ccc(-c2nn3c(-c4ccccc4)nnc3s2)cc1	.	.	0.2	.	4.2	.
CC(C)C[C@@H]1COc2cc(Br)ccc2S(=O)(=O)N1Cc1cn(Cc2ccc(F)cc2)nn1	.	.	1.4	.	-3.3	.

Screening results (PubChem BioAssay)
